These results are taken from ChEMBL document CHEMBL1140517, “Synthesis, antifungal and antimycobacterial activities of new bis-imidazole derivatives, and prediction of their binding to P450(14DM) by molecular docking and MM/PBSA method” (2007).

In brackets after ≈: the same amount, converted by molar mass.

What all share (type): functional
In assay [1] the test system is Candida albicans. Briefly: Antimicrobial activity against Candida albicans 3038 after 24 hrs. Put shortly: (§1)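 Broth MIC against clinical Candida isolates (C. albicans 3038 and C. glabrata 123). Compounds were taken from 4 mg/mL DMSO stock solutions (stock, not final concentration). Miconazole and amphotericin B served as reference compounds. Each MIC was determined twice in duplicate experiments and read after 24 h and 48 h of incubation.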

The test system of assay [2] is Candida albicans. Put plainly: Antimicrobial activity against Candida albicans 3038 after 48 hrs. Put shortly: as §1
The test system of assay [3] is Nakaseomyces glabratus. Put plainly: Antimicrobial activity against Candida glabrata 123 after 24 hrs. In short, it runs like this:
as §1

Assay [4] relates to Nakaseomyces glabratus. Briefly: Antimicrobial activity against Candida glabrata 123 after 48 hrs. Put shortly:
as §1

The test system of assay [5] is Mycobacterium tuberculosis. Briefly: Antimicrobial activity against Mycobacterium tuberculosis H37Rv after 24 hrs.
The test system of assay [6] is Mycobacterium tuberculosis. Briefly: Antimicrobial activity against Mycobacterium tuberculosis H37Rv assessed per disk after 24 hrs.

As to `O=C(c1ccc([N+](=O)[O-])cc1)C(Cn1ccnc1)Cn1ccnc1`, the MIC against Candida albicans [1] was 128 µg/mL (≈ 393 µM); with Candida albicans [2], more than 128 µg/mL; against Nakaseomyces glabratus [3], 128 µg/mL (≈ 393 µM); in the assay with Nakaseomyces glabratus [4], more than 128 µg/mL; in assay [5], 64 µg/mL (≈ 197 µM).
In the case of `O=C(c1ccc(-c2ccccc2)cc1)C(Cn1ccnc1)Cn1ccnc1`, the MIC with Candida albicans [1] is 2 µg/mL (≈ 5.61 µM); with Candida albicans [2] it was 4 µg/mL (≈ 11.2 µM); against Nakaseomyces glabratus [3] it was 4 µg/mL (≈ 11.2 µM); with Nakaseomyces glabratus [4], 8 µg/mL (≈ 22.4 µM); in assay [5], 8 µg/mL (≈ 22.4 µM).
With `O=C(c1ccc(Br)s1)C(Cn1ccnc1)Cn1ccnc1`, the MIC against Candida albicans [1] was found to be 64 µg/mL (≈ 175 µM); in the assay on Candida albicans [2] it was 64 µg/mL (≈ 175 µM); with Nakaseomyces glabratus [3] it was 64 µg/mL (≈ 175 µM); in the assay on Nakaseomyces glabratus [4], 128 µg/mL (≈ 350 µM); in assay [5] it was 16 µg/mL (≈ 43.8 µM).
Regarding `O=C(c1ccc(Br)cc1)C(Cn1ccnc1)Cn1ccnc1`, the MIC stood at 16 µg/mL (≈ 44.5 µM) with Candida albicans [1]; 32 µg/mL (≈ 89.1 µM) in the assay with Candida albicans [2]; 32 µg/mL (≈ 89.1 µM) with Nakaseomyces glabratus [3]; 64 µg/mL (≈ 178 µM) in the assay on Nakaseomyces glabratus [4]; 16 µg/mL (≈ 44.5 µM) in assay [5].
As for `O=C(c1ccc(F)cc1)C(Cn1ccnc1)Cn1ccnc1`, the MIC amounted to 64 µg/mL (≈ 215 µM) with Candida albicans [1]; 128 µg/mL (≈ 429 µM) with Candida albicans [2]; 128 µg/mL (≈ 429 µM) against Nakaseomyces glabratus [3]; 128 µg/mL (≈ 429 µM) in the assay on Nakaseomyces glabratus [4]; 16 µg/mL (≈ 53.6 µM) in assay [5].
Turning to `Cc1ccc(C(=O)C(Cn2ccnc2)Cn2ccnc2)cc1`, the MIC against Candida albicans [1] was determined as 64 µg/mL (≈ 217 µM); in the assay on Candida albicans [2] it was 128 µg/mL (≈ 435 µM); against Nakaseomyces glabratus [3] it was 128 µg/mL (≈ 435 µM); in the assay with Nakaseomyces glabratus [4], 128 µg/mL (≈ 435 µM); in assay [5], 8 µg/mL (≈ 27.2 µM).
`O=C(c1cccs1)C(Cn1ccnc1)Cn1ccnc1`: the MIC against Candida albicans [1] came out at 128 µg/mL (≈ 447 µM); in the assay with Candida albicans [2], 128 µg/mL (≈ 447 µM); against Nakaseomyces glabratus [3], 128 µg/mL (≈ 447 µM); in the assay on Nakaseomyces glabratus [4], 128 µg/mL (≈ 447 µM); in assay [5] it was 16 µg/mL (≈ 55.9 µM).
As for `O=C(c1ccc(Cl)s1)C(Cn1ccnc1)Cn1ccnc1`, the MIC amounted to 64 µg/mL (≈ 199 µM) in the assay on Candida albicans [1]; 64 µg/mL (≈ 199 µM) in the assay on Candida albicans [2]; 64 µg/mL (≈ 199 µM) against Nakaseomyces glabratus [3]; 128 µg/mL (≈ 399 µM) against Nakaseomyces glabratus [4]; 16 µg/mL (≈ 49.9 µM) in assay [5].
Consider `O=C(c1ccc(Cl)cc1)C(Cn1ccnc1)Cn1ccnc1`, for which the MIC against Candida albicans [1] amounted to 16 µg/mL (≈ 50.8 µM); against Candida albicans [2], 32 µg/mL (≈ 102 µM); with Nakaseomyces glabratus [3] it was 32 µg/mL (≈ 102 µM); with Nakaseomyces glabratus [4], 64 µg/mL (≈ 203 µM); in assay [5], 16 µg/mL (≈ 50.8 µM).
Take `OC(c1ccc(Br)cc1)C(Cn1ccnc1)Cn1ccnc1` (stereo not drawn): the MIC against Candida albicans [1] was 128 µg/mL (≈ 354 µM); with Candida albicans [2], more than 128 µg/mL; in the assay with Nakaseomyces glabratus [3], 128 µg/mL (≈ 354 µM); in assay [5] it was 8 µg/mL (≈ 22.1 µM).
As to `COc1ccc(C(O)C(Cn2ccnc2)Cn2ccnc2)cc1` (stereo not drawn), the MIC is 128 µg/mL (≈ 410 µM) in the assay with Candida albicans [1]; more than 128 µg/mL in the assay with Candida albicans [2]; 128 µg/mL (≈ 410 µM) in the assay with Nakaseomyces glabratus [3]; more than 128 µg/mL against Nakaseomyces glabratus [4]; 64 µg/mL (≈ 205 µM) in assay [5].
Regarding `O=C(c1ccccc1)C(Cn1ccnc1)Cn1ccnc1`, the MIC against Candida albicans [1] was found to be 64 µg/mL (≈ 228 µM); against Candida albicans [2] it was 64 µg/mL (≈ 228 µM); in the assay with Nakaseomyces glabratus [3] it was 128 µg/mL (≈ 457 µM); against Nakaseomyces glabratus [4], 128 µg/mL (≈ 457 µM); in assay [5], 16 µg/mL (≈ 57.1 µM).
Turning to `COc1ccc(C(=O)C(Cn2ccnc2)Cn2ccnc2)cc1`, the MIC in the assay on Candida albicans [1] is 64 µg/mL (≈ 206 µM); in the assay on Candida albicans [2] it was 128 µg/mL (≈ 412 µM); against Nakaseomyces glabratus [3] it was 128 µg/mL (≈ 412 µM); against Nakaseomyces glabratus [4], 128 µg/mL (≈ 412 µM); in assay [5], 16 µg/mL (≈ 51.6 µM).
Consider `C[C@@H]1[C@H](O)[C@@H](C)/C=C/C=C/C=C/C=C/C=C/C=C/C=C/[C@H](O[C@@H]2O[C@H](C)[C@@H](O)[C@H](N)[C@@H]2O)C[C@@H]2O[C@](O)(C[C@@H](O)C[C@@H](O)[C@H](O)CC[C@@H](O)C[C@@H](O)CC(=O)O[C@H]1C)C[C@H](O)[C@H]2C(=O)O` [AMPHOTERICIN B], for which the MIC against Candida albicans [1] was 1 µg/mL (≈ 1.08 µM); against Candida albicans [2], 2 µg/mL (≈ 2.16 µM); against Nakaseomyces glabratus [3], 0.5 µg/mL (≈ 0.541 µM); against Nakaseomyces glabratus [4], 2 µg/mL (≈ 2.16 µM).
As for `Clc1ccc(COC(Cn2ccnc2)c2ccc(Cl)cc2Cl)c(Cl)c1` (stereo not drawn) [MICONAZOLE], the MIC against Candida albicans [1] stood at 2.5 µg/mL (≈ 6.01 µM); in the assay with Candida albicans [2], 5 µg/mL (≈ 12 µM); in the assay with Nakaseomyces glabratus [3] it was 1.25 µg/mL (≈ 3 µM); with Nakaseomyces glabratus [4] it was 2.5 µg/mL (≈ 6.01 µM).
Regarding `CO[C@H]1/C=C/O[C@@]2(C)Oc3c(C)c(O)c4c(O)c(c(/C=N/N5CCN(C)CC5)c(O)c4c3C2=O)NC(=O)/C(C)=C\C=C\[C@H](C)[C@H](O)[C@@H](C)[C@@H](O)[C@@H](C)[C@H](OC(C)=O)[C@@H]1C` [RIFAMPIN], in assay [6], the MIC is recorded as 1 mg.
